Test results taken from ChEMBL document CHEMBL4513216, “Probing the Open Global Health Chemical Diversity Library for Multistage-Active Starting Points for Next-Generation Antimalarials” (ACS Infect Dis, 2020).

Assay: Toxicity liver stage against HepG2, at 10uM
Type: cell-based
Set-up: test concentration 10 uM, cell line HepG2-A16-CD81EGFP
Settings: human, HepG2-A16-CD81EGFP cells; read-out: INHIBITION
How it was run: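 Uninfected HepG2-A16-CD81EGFP cells, 3 × 10^3 per well, 1536-well, plated on prespotted compound at 10 μM final, parasite-free screening media added to match infected plates; puromycin 10 μM positive, DMSO 0.5% negative; run in parallel with 48 h PbLuc assay at 37 °C, 5% CO2; viability by CellTiter-Glo luminescence, normalized to controls.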

Structure (SMILES) | cytotoxicity at 10 µM [%]
CC(=O)c1c(N(C)C)ccnc1C(F)(F)F | 1.1
O=C(C1CC(c2ccccc2)=NO1)N1CCc2ccccc21 (stereo not drawn) | -0.643
O=C1C[C@@H]2CCN(Cc3ccccc3)C[C@@H]2CCN1c1ccccc1 | 3.16
CC(C)NC(=O)NC[C@H]1OC[C@@H](NCc2ccc(F)cc2)[C@@H]1O | 2.07
COC(=O)c1cccc(C(=O)N2CCN(c3cc(C)ccc3C)CC2)n1 | 7.8
Cc1nnc(SC2CCc3ccccc3NC2=O)o1 (stereo not drawn) | 1.35
COc1ccc(CCNC(=O)NC2CC(=O)N(c3ccccc3)C2)cc1 (stereo not drawn) | -48
CCNC(=O)N1CC(c2nc(Cc3ccccc3)no2)C1 | -2.98
COc1ccc(CNC(=O)NCc2cc(C)oc2C)cc1 | -6
COc1cc(N2CCC3(CC2)CC(N2CCOCC2)CO3)ncn1 (stereo not drawn) | 3.44
CN(C)CC(=O)N1Cc2cc(-c3cc[nH]n3)ccc2C1c1cnco1 (stereo not drawn) | 21.4
CCN1C(=O)C2(CCOCC2)c2cc(NC(=O)COC)ccc21 | -0.82
O=C1CCCN1Cc1ncn2c1CN(C(=O)NC1CCCCC1)CCC2 | -150
O=C(C1CCOCC1)N1CCO[C@H]2[C@@H](OCC3CC3)CC[C@@H]21 | -6.22
Cc1noc(-c2ccc(N3CCCC(C(=O)O)C3)nc2)n1 (stereo not drawn) | -2.38
CCOc1cccc(CNc2cccc(C(=O)OC)c2)c1O | 7.36
COc1ccccc1C1CC(=O)Nc2c1c(=O)[nH]n2C(C)C (stereo not drawn) | -4.08
COc1cc(N2C[C@H]3OCC[C@H]3[C@H](C(=O)NC3CC3)C2)ncn1 | -8.83
Cc1ccsc1CNCCCOc1ccccn1 | -0.575
Cc1ccc(-c2snnc2C(=O)NCCCO)cc1 | 6.67
O=C(COCc1nc(-c2ccncc2)no1)N1CCCCC1 | 5.4
O=C(c1cc(-c2cccnc2)[nH]n1)N1CCCC(c2cnccn2)C1 (stereo not drawn) | 6.21
O=C(NCC1(O)COCCN(Cc2cccc(O)c2)C1)c1cscn1 (stereo not drawn) | -2.28

Structure (SMILES) | cytotoxicity at 10 µM [%]
O=C(O)c1cncc(Cc2cccc(F)c2)c1 | 5.31
Cc1cc(-c2cnc(C)nc2CN(C)C(=O)c2cc(C3CC3)on2)on1 | -20
COc1cccc(CN2CCOC(c3cnccn3)C2)c1F (stereo not drawn) | 8.63
Cc1ccc(S(=O)(=O)NC(=O)CCc2ccco2)cc1N(C)C | -0.845
CCCS(=O)(=O)C(C)C(=O)Nc1ccc2oc(C3CC3)nc2c1 (stereo not drawn) | 5.3
Brc1ccc(NCCCOC2CCOCC2)nc1 | 1.52
CS(=O)(=O)c1ccc(Cl)c(C(=O)NCCC2=CCCCC2)c1 | 8.17
O=C(NCCNc1ncccn1)c1ccc(Cl)s1 | 4.6
O=C1CC2(CCSC2)C(=O)N1Cc1coc(-c2ccc(F)cc2)n1 (stereo not drawn) | 6.88
N#Cc1ccccc1CN1CCC(CN2CCOCC2)C1 (stereo not drawn) | -4.5
CNS(=O)(=O)c1ccc(C(=O)NCc2ccnc(OC)c2)cc1 | 2.86
CC(NCc1cnc(N2CCOCC2)s1)c1ccc(Cl)s1 (stereo not drawn) | -9.02
Cn1c(SCc2noc(-c3ccsc3)n2)nnc1C1CCS(=O)(=O)C1 (stereo not drawn) | 3.39
Cc1cccc(CN(Cn2nc(C)c3c(C)onc3c2=O)C2CC2)c1 | 1.33
Cc1noc(CCCC(=O)NC(C)c2nnc3n2CCCCC3)n1 (stereo not drawn) | 3.21
Cc1nn(CC(O)CN2CCC(C)CC2)c(=O)c(C#N)c1C (stereo not drawn) | 5.84
CC(C)C(C)NC(=O)Nc1ccc(CC(N)=O)cc1 (stereo not drawn) | -3.36
CCCc1n[nH]c(C2CN(C(=O)CCCn3ccnc3)CCO2)n1 (stereo not drawn) | -5.39
COc1ncc(C)cc1NC(=O)COCC(F)(F)F | -5.42
Cc1nnc(CN2CCC(Oc3ccc(C)c(C)c3)CC2)o1 | 7.27
Cc1nc(C)n(CC2CN(CCn3cccn3)CCO2)n1 (stereo not drawn) | -0.665
CNC(=O)c1ccc(=O)n(Cc2csc(N(C)C(C)=O)n2)c1 | 0.138
N#CCCCS(=O)(=O)N1CCC(CSc2ccccc2)C1 (stereo not drawn) | 1.7

Structure (SMILES) | cytotoxicity at 10 µM [%]
OC(CN(Cc1ccccc1)Cc1ccncc1)c1ccco1 (stereo not drawn) | 24.7
O=c1oc(-c2ccc(F)cc2)nn1CCc1ccncc1 | -3.57
Cc1cn2nc(Sc3nnnn3C)sc2n1 | 17.3
CC(SCC(=O)N(C)CC(=O)NC1CC1)c1ccc(F)c(F)c1 (stereo not drawn) | -0.369
CC(=O)Nc1ccc(CNC2CCCSC2)cc1 (stereo not drawn) | -10.5
Cc1noc(C)c1CCC(=O)N1CCn2cccc2C1C (stereo not drawn) | -0.376
CN(C)S(=O)(=O)c1ccc(CN2CCC(C(N)=O)CC2)o1 | 0.214
O=C(NCCCn1cccn1)c1csc2c1CCCC2 | -10.2
CN(CCc1ccccn1)c1cnn(C)c(=O)c1Br | -5.03
Cc1nnc(-c2cccc(C#N)c2)n1C1CCCN(C(C)C)C1=O (stereo not drawn) | -6.74
Cc1cnn(CCNCC(=O)NC(c2ccccc2)c2ccccc2)c1 | -5.73
O=S(=O)(Cc1ccccc1)NCc1ccnc(O)c1 | -1.2
O=C(NCc1cccnc1)C1=NN(c2ccccc2)C(=O)CN1 | 12.3
COC(=O)CCNC(=O)C1CC(=O)N(C2CCCC2)C1 (stereo not drawn) | -22.9
CSC(C)(C)CNC(=O)NC1CCSCC1 | 17.5
N#Cc1cccnc1NCCNC(=O)N1CCCSCC1 | -10.8
N#Cc1ncn(CC(=O)Nc2cc(Cl)ccc2F)n1 | -2.75
CC(=O)N1CCN(S(=O)(=O)c2ccc(C)c(F)c2)CC1 | -9.42
CCc1nnc2n1CC(CNCc1ccncc1)CC2 (stereo not drawn) | -15.1
O=C(NCC(O)c1ccccc1Cl)c1cccc(-n2cnnn2)c1 (stereo not drawn) | -15.6
Cc1noc(C)c1CN1C[C@H]2CNC[C@H]2C1 | 6.62
O=C(NCC1CC1)C1=NOC2(CCN(S(=O)(=O)c3ccc(F)cc3)C2)C1 (stereo not drawn) | 3.25
CN(C)C[C@@H]1CN(C(=O)Cc2ccccc2)C[C@@H]1CO | -1.07

Structure (SMILES) | cytotoxicity at 10 µM [%]
COc1cccc2c1OCC(CNC(=O)Cc1cnccn1)C2 (stereo not drawn) | -145
COc1ccc(C(C(=O)O)N2CCC(O)(c3cccnc3)CC2)cc1F (stereo not drawn) | 50.8
COc1cccc(S(=O)(=O)N2CCCCC2CCN2CCCC2=O)c1 (stereo not drawn) | 7.12
Cc1ccc(C(NC(=O)CCCN2CCCCC2)C(=O)O)cc1 (stereo not drawn) | 2.87
Cc1cc(C)c(Cn2cncn2)cc1CN1CC[C@H](CO)[C@@H](O)C1 | -5.42
O=C(NC1CC(=O)N(C2Cc3ccccc3C2)C1)c1cc[n+]([O-])cc1 (stereo not drawn) | -1.03
CCn1c(-c2ccccc2)nn(CC(=O)NCCc2ccc(C)o2)c1=O | -0.545
Clc1cc(NCc2ncc[nH]2)nc2[nH]ccc12 | 6.68
N#Cc1cc2c(=O)n(CC(O)c3cccc(O)c3)ccc2[nH]c1=O (stereo not drawn) | 2.86
Cc1cn2cc(C(=O)NC3CCCN(c4ncccn4)C3)ccc2n1 (stereo not drawn) | 12.1
CC(Cc1cn(CCc2nnn[nH]2)nn1)c1ccccc1 (stereo not drawn) | 3.78
CC(C)NC(=O)CN1CCN(CC2CCOc3ccccc3C2)CC1 (stereo not drawn) | -1.72
Cc1nccc(N2CCC(Cc3cccc(C(=O)O)c3)CC2)n1 | -135
CCS(=O)(=O)N[C@H]1CN(Cc2noc(COC)n2)C[C@@H]1C1CC1 | -3.22
CN(Cc1nncn1-c1cccc(C(F)(F)F)c1)S(C)(=O)=O | 3.01
O=C(c1cccc(CO)n1)N1CCOC(c2ccc(Cl)c(Cl)c2)C1 (stereo not drawn) | -10.4
O=C(O)[C@@H]1CN(C(=O)c2cc(C3CC3)n[nH]2)C[C@H]1c1cccc(F)c1 | -9
COc1ccc2c(c1)CCN(CCC(=O)O)CC2 | -9.21
CCN(CC)S(=O)(=O)N(CC)Cc1ccc2c(c1)OCCO2 | 4.66
COC(=O)C(NC(=O)CCOC(C)C)c1cc(F)ccc1F (stereo not drawn) | -4.11
Cc1nc(C)c(CN2CCC(N(C)Cc3noc(C4CC4)n3)C2)s1 (stereo not drawn) | -20
O=C(CN1CC(n2cccn2)C1)NCCc1ccc(F)cc1 | -14.3
Cc1ccc(NC2CCN(C(=O)C(C)n3cncn3)CC2)nn1 (stereo not drawn) | -14.2

Structure (SMILES) | cytotoxicity at 10 µM [%]
CCc1noc(C)c1C(=O)N1CCCC(n2nc(C)nc2C)C1 (stereo not drawn) | -7.01
O=C(CCc1ccccc1Cl)NS(=O)(=O)c1ccc2c(c1)OCCO2 | -6.69
Cn1ncc2c(=O)[nH]c(CN3CCCC3c3ccccc3Cl)nc21 (stereo not drawn) | -4.8
Cc1ccc(C(=O)N2CCN(CC(C)O)CC2)cc1S(C)(=O)=O (stereo not drawn) | -2.96
CCc1nnc2n1CCN(C(=O)c1ccc(-c3ccco3)[nH]c1=O)C2 | -11.5
Cc1nc(C)n(CC2CCCN(CCOc3ccc(C#N)cc3)C2)n1 (stereo not drawn) | -1.55
Fc1cccc(-n2ccc(CN3CCCC3Cn3cncn3)n2)c1 (stereo not drawn) | -9.43
Cc1cnn(CC2CCCN2C(=O)c2n[nH]c3ccccc23)c1 (stereo not drawn) | -9.93
Cc1nc(C2CCCN(C(=O)c3ccc(N4CCCC4)nn3)C2)no1 (stereo not drawn) | -13.6
CN1CCCc2cc(CNC(=O)c3cccnc3O)ccc21 | -1.68
Cn1cnc2c1CCN(Cc1csc(C3CCCC3)n1)C2 | -12.3
COCCOc1ncccc1C(=O)N1CCCC(n2ccnc2C)C1 (stereo not drawn) | -7.52
Cc1nnc(NC(=O)NCc2cccnc2N(C)C)s1 | -10.3
CCOC(=O)N1CCC2(CCNC2)C1 (stereo not drawn) | 2.14
CN1C(=O)C2(CCN(Cc3nccn3C)CC2)c2ccccc21 | 1.49
O=C1CCC2(CCCN(Cc3ccccc3F)C2)N1CC1CC1 (stereo not drawn) | 6.06
Cc1cccc(CN2C(=O)CCC23CCNCC3)n1 | 0.758
CN1CCc2c(CNC(=O)c3nccn3C)cncc2C1 | -95.7
CC(C)OC(=O)N1C[C@@H]2CC[C@H]1CN(Cc1cccnc1)C2 | 0.189
O=C(CC1[C@H]2CN(Cc3ccncc3)C[C@@H]12)N1CCCC1 (stereo partly drawn) | 2.58
C=Cc1cccc(CN2C[C@@H]3CC[C@H]2CN(Cc2c(C)noc2C)C3)c1 | -6.58
